# Assay results reported in ChEMBL document CHEMBL1152649, “Synthesis, cytotoxicity and human telomerase inhibition activities of a series of 1,2-heteroannelated anthraquinones and anthra[1,2-d]imidazole-6,11-dione homologues” (2009).
# Activity calls are given as the source filed them. No cut-off for these calls is given here.
# Key:
# [1] = Cytotoxicity against human H1299 cells at 10 uM after 48 hrs by MTT assay; assay type: functional; conditions: NCI-H1299, 48 h
# Summary of the method: (§1)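 H1299 non-small cell lung cancer cells were grown in RPMI 1640 with 10% FBS, penicillin and streptomycin at 37 °C under 5% CO2. About 2 × 10³ cells per well were seeded and left 24 h. Compounds were dissolved fresh in DMSO, diluted into complete medium and applied for 48 h. MTT was then added for 4 h at 37 °C, followed by lysis buffer (20% SDS, 50% DMF) for 16 h, and absorbance was read at 550 nm.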
# HCT-116 = assay: Antiproliferative activity against human HCT116 cells assessed as cell growth at 10 uM; assay type: functional; conditions: read-out: Activity
# Summary of the method: (§2)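 NCI 60 cell line panel, single-dose screen (10^-5 M) run by the developmental therapeutics program protocol. Results are given as growth percent of treated cells relative to untreated control cells for each line.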
# DU-145 = assay: Antiproliferative activity against human DU145 cells assessed as cell growth at 10 uM; assay type: functional; conditions: read-out: Activity; summary of the method: as §2
# [2] = Antiproliferative activity against human Hs 578T cells assessed as cell growth at 10 uM; assay type: functional; conditions: read-out: Activity; summary of the method: as §2
# SF-295 = assay: Antiproliferative activity against human SF295 cells assessed as cell growth at 10 uM; assay type: functional; conditions: read-out: Activity; summary of the method: as §2
# ACHN = assay: Antiproliferative activity against human ACHN cells assessed as cell growth at 10 uM; assay type: functional; conditions: read-out: Activity; summary of the method: as §2
# OVCAR-5 = assay: Antiproliferative activity against human OVCAR5 cells assessed as cell growth at 10 uM; assay type: functional; conditions: read-out: Activity; summary of the method: as §2
# MCF7 = assay: Antiproliferative activity against human MCF7 cells assessed as cell growth at 10 uM; assay type: functional; conditions: read-out: Activity; summary of the method: as §2
# UACC-62 = assay: Antiproliferative activity against human UACC62 cells assessed as cell growth at 10 uM; assay type: functional; conditions: read-out: Activity
# Summary of the method: (§3)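 NCI 60 cell line panel, single dose (10^-5 M), run per the Developmental Therapeutics Program protocol (one dose mean graph). Each result is the growth percentage of treated cells relative to untreated control cells.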
# [3] = target: Telomerase reverse transcriptase (Homo sapiens) (UniProt O14746); assay: Inhibition of TERT in human H1299 cells assessed as residual transcriptional activity at 10 uM after 24 hrs by SEAP reporter gene assay; values are per cent of control
# Chain of Telomerase reverse transcriptase (Homo sapiens) (O14746 whole entry): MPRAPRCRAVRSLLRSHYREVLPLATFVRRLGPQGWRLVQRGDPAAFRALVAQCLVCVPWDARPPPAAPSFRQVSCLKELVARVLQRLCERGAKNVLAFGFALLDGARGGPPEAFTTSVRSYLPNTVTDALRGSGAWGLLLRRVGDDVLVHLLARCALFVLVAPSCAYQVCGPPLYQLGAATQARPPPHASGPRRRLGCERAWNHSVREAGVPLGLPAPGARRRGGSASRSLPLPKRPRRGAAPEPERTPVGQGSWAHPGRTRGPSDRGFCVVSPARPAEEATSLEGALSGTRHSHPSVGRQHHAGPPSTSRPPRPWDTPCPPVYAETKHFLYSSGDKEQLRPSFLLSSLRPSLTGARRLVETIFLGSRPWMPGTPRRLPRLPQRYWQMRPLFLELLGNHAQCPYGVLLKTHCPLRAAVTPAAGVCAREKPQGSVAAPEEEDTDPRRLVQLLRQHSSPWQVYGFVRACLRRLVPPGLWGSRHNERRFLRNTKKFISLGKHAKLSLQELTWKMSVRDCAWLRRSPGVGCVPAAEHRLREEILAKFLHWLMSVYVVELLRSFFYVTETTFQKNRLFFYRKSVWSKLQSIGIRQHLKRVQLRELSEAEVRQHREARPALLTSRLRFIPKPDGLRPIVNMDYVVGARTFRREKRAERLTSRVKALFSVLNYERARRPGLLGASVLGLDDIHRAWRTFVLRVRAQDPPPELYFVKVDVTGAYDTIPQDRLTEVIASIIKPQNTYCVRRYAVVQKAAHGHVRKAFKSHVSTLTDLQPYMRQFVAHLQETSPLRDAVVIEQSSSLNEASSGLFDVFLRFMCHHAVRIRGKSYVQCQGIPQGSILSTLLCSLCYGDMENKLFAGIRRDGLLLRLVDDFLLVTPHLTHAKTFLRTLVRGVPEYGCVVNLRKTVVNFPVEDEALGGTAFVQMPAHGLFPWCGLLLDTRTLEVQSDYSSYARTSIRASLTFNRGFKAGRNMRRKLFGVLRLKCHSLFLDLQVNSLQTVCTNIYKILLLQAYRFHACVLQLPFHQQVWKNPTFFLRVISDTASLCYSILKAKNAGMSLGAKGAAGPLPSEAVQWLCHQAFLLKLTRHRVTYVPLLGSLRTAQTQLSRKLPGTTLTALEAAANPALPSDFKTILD
# U-251 = assay: Antiproliferative activity against human U251 cells assessed as cell growth at 10 uM; assay type: functional; conditions: read-out: Activity; summary of the method: as §3
# [4] = Antiproliferative activity against human RPMI8266 cells assessed as cell growth at 10 uM; assay type: functional; conditions: read-out: Activity; summary of the method: as §2
# EKVX = assay: Antiproliferative activity against human EKVX cells assessed as cell growth at 10 uM; assay type: functional; conditions: read-out: Activity; summary of the method: as §2
# UO-31 = assay: Antiproliferative activity against human UO31 cells assessed as cell growth at 10 uM; assay type: functional; conditions: read-out: Activity; summary of the method: as §3
# MDA-MB-231 = assay: Antiproliferative activity against human MDA-MB-231 cells assessed as cell growth at 10 uM; assay type: functional; conditions: read-out: Activity; summary of the method: as §2
# A549 = assay: Antiproliferative activity against human A549 cells assessed as cell growth at 10 uM; assay type: functional; conditions: read-out: Activity; summary of the method: as §2
# SNB-75 = assay: Antiproliferative activity against human SNB75 cells assessed as cell growth at 10 uM; assay type: functional; conditions: read-out: Activity; summary of the method: as §3
# OVCAR-3 = assay: Antiproliferative activity against human OVCAR-3 cells assessed as cell growth at 10 uM; assay type: functional; conditions: read-out: Activity; summary of the method: as §2
# SF-268 = assay: Antiproliferative activity against human SF268 cells assessed as cell growth at 10 uM; assay type: functional; conditions: read-out: Activity; summary of the method: as §2
# NCI/ADR-RES = assay: Antiproliferative activity against human NCI/ADR-RES cells assessed as cell growth at 10 uM; assay type: functional; conditions: read-out: Activity; summary of the method: as §2
# CCRF-CEM = assay: Antiproliferative activity against human CCRF-CEM cells assessed as cell growth at 10 uM; assay type: functional; conditions: read-out: Activity; summary of the method: as §2
# SK-OV-3 = assay: Antiproliferative activity against human SKOV3 cells assessed as cell growth at 10 uM; assay type: functional; conditions: read-out: Activity; summary of the method: as §2
# SK-MEL-28 = assay: Antiproliferative activity against human SK-MEL-28 cells assessed as cell growth at 10 uM; assay type: functional; conditions: read-out: Activity; summary of the method: as §2
# NCI-H460 = assay: Antiproliferative activity against human NCI-H460 cells assessed as cell growth at 10 uM; assay type: functional; conditions: read-out: Activity; summary of the method: as §2
# NCI-H23 = assay: Antiproliferative activity against human NCI-H23 cells assessed as cell growth at 10 uM; assay type: functional; conditions: read-out: Activity; summary of the method: as §2
# KM12 = assay: Antiproliferative activity against human KM12 cells assessed as cell growth at 10 uM; assay type: functional; conditions: read-out: Activity; summary of the method: as §2
# CAKI-1 = assay: Antiproliferative activity against human Caki1 cells assessed as cell growth at 10 uM; assay type: functional; conditions: read-out: Activity; summary of the method: as §2
# MOLT-4 = assay: Antiproliferative activity against human MOLT4 cells assessed as cell growth at 10 uM; assay type: functional; conditions: read-out: Activity; summary of the method: as §2
# OVCAR-8 = assay: Antiproliferative activity against human OVCAR8 cells assessed as cell growth at 10 uM; assay type: functional; conditions: read-out: Activity; summary of the method: as §2
# M14 = assay: Antiproliferative activity against human M14 cells assessed as cell growth at 10 uM; assay type: functional; conditions: read-out: Activity; summary of the method: as §2
# HT-29 = assay: Antiproliferative activity against human HT-29 cells assessed as cell growth at 10 uM; assay type: functional; conditions: read-out: Activity; summary of the method: as §2
# [5] = target: Telomerase reverse transcriptase (Homo sapiens) (UniProt O14746); assay: Inhibition of TERT in human H1299 cells assessed as residual transcriptional activity at 1 uM after 24 hrs by SEAP reporter gene assay; values are per cent of control
# [6] = target: Telomerase reverse transcriptase (Homo sapiens) (UniProt O14746); assay: Inhibition of telomerase in human H1299 cells up to 100 uM by TRAP assay; assay type: cell-based
# Summary of the method: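 PCR-based telomeric repeat amplification protocol (TRAP). The telomerase source was total lysate of H1299 lung cancer cells, with protein measured against BSA standards. Controls were extract without inhibitor and RNase A-treated extract.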
# NCI-H322M = assay: Antiproliferative activity against human NCI-H322M cells assessed as cell growth at 10 uM; assay type: functional; conditions: read-out: Activity; summary of the method: as §2
# HCC 2998 = assay: Antiproliferative activity against human HCC2998 cells assessed as cell growth at 10 uM; assay type: functional; conditions: read-out: Activity; summary of the method: as §2
# UACC-257 = assay: Antiproliferative activity against human UACC257 cells assessed as cell growth at 10 uM; assay type: functional; conditions: read-out: Activity; summary of the method: as §3
# [7] = Cytotoxicity against human H1299 cells at 100 uM after 48 hrs by MTT assay; assay type: functional; conditions: NCI-H1299, 48 h; summary of the method: as §1
# 786-0 = assay: Antiproliferative activity against human 786-0 cells assessed as cell growth at 10 uM; assay type: functional; conditions: read-out: Activity; summary of the method: as §2
# SK-MEL-5 = assay: Antiproliferative activity against human SK-MEL-5 cells assessed as cell growth at 10 uM; assay type: functional; conditions: read-out: Activity; summary of the method: as §2
# T47D = assay: Antiproliferative activity against human T47D cells assessed as cell growth at 10 uM; assay type: functional; conditions: read-out: Activity; summary of the method: as §3
# OVCAR-4 = assay: Antiproliferative activity against human OVCAR4 cells assessed as cell growth at 10 uM; assay type: functional; conditions: read-out: Activity; summary of the method: as §2
# COLO 205 = assay: Antiproliferative activity against human COLO205 cells assessed as cell growth at 10 uM; assay type: functional; conditions: read-out: Activity; summary of the method: as §2
# TK-10 = assay: Antiproliferative activity against human TK10 cells assessed as cell growth at 10 uM; assay type: functional; conditions: read-out: Activity; summary of the method: as §3
# SK-MEL-2 = assay: Antiproliferative activity against human SK-MEL-2 cells assessed as cell growth at 10 uM; assay type: functional; conditions: read-out: Activity; summary of the method: as §2
# NCI-H522 = assay: Antiproliferative activity against human NCI-H522 cells assessed as cell growth at 10 uM; assay type: functional; conditions: read-out: Activity; summary of the method: as §2
# PC-3 = assay: Antiproliferative activity against human PC3 cells assessed as cell growth at 10 uM; assay type: functional; conditions: read-out: Activity; summary of the method: as §2
compound,measurement,setting,value
O=C1c2ccccc2C(=O)c2c1ccc1nsnc21,viability at 10 µM,[1],16%
same,growth at 10 µM,HCT-116,-50%
same,growth at 10 µM,DU-145,40.8%
same,growth at 10 µM,[2],-7.4%
same,growth at 10 µM,SF-295,126%
same,growth at 10 µM,ACHN,-94.3%
same,growth at 10 µM,OVCAR-5,-20.1%
same,growth at 10 µM,MCF7,-50.7%
same,growth at 10 µM,UACC-62,-82.3%
same,residual activity,[3],10%
same,growth at 10 µM,U-251,-89.3%
same,growth at 10 µM,[4],-28%
same,growth at 10 µM,EKVX,103%
same,growth at 10 µM,UO-31,-79.3%
same,growth at 10 µM,MDA-MB-231,-17.3%
same,growth at 10 µM,A549,104%
same,growth at 10 µM,SNB-75,79%
same,growth at 10 µM,OVCAR-3,-15.5%
same,growth at 10 µM,SF-268,16.3%
same,growth at 10 µM,NCI/ADR-RES,-2.53%
same,growth at 10 µM,CCRF-CEM,-30.8%
same,growth at 10 µM,SK-OV-3,101%
same,growth at 10 µM,SK-MEL-28,15.5%
same,growth at 10 µM,NCI-H460,77.4%
same,growth at 10 µM,NCI-H23,16.1%
same,growth at 10 µM,KM12,98.6%
same,growth at 10 µM,CAKI-1,1.97%
same,growth at 10 µM,MOLT-4,-40.1%
same,growth at 10 µM,OVCAR-8,-10.1%
same,growth at 10 µM,M14,74.5%
same,growth at 10 µM,HT-29,117%
same,residual activity,[5],89%
same,inhibition,[6],inactive
same,growth at 10 µM,NCI-H322M,126%
same,growth at 10 µM,HCC 2998,-0.74%
same,growth at 10 µM,UACC-257,-83.1%
same,viability at 100 µM,[7],17%
same,growth at 10 µM,786-0,-26%
same,growth at 10 µM,SK-MEL-5,8.52%
same,growth at 10 µM,T47D,-45.5%
same,growth at 10 µM,OVCAR-4,-94.4%
same,growth at 10 µM,COLO 205,112%
same,growth at 10 µM,TK-10,97%
same,growth at 10 µM,SK-MEL-2,-73.2%
Cc1ccc(-c2nc3ccc4c(c3[nH]2)C(=O)c2ccccc2C4=O)cc1,viability at 10 µM,[1],72%
same,growth at 10 µM,HCT-116,99.8%
same,growth at 10 µM,DU-145,98.8%
same,growth at 10 µM,[2],138%
same,growth at 10 µM,SF-295,94.2%
same,growth at 10 µM,ACHN,101%
same,growth at 10 µM,OVCAR-5,106%
same,growth at 10 µM,MCF7,41.9%
same,growth at 10 µM,UACC-62,90%
same,residual activity,[3],82%
same,growth at 10 µM,U-251,104%
same,growth at 10 µM,[4],91.5%
same,growth at 10 µM,EKVX,91.2%
same,growth at 10 µM,UO-31,75.2%
same,growth at 10 µM,MDA-MB-231,97.6%
same,growth at 10 µM,A549,55.7%
same,growth at 10 µM,SNB-75,107%
same,growth at 10 µM,OVCAR-3,96.1%
same,growth at 10 µM,SF-268,106%
same,growth at 10 µM,NCI/ADR-RES,104%
same,growth at 10 µM,CCRF-CEM,101%
same,growth at 10 µM,SK-OV-3,84.5%
same,growth at 10 µM,SK-MEL-28,154%
same,growth at 10 µM,NCI-H460,93.6%
same,growth at 10 µM,NCI-H23,98.8%
same,growth at 10 µM,KM12,106%
same,growth at 10 µM,CAKI-1,110%
same,growth at 10 µM,MOLT-4,106%
same,growth at 10 µM,OVCAR-8,96.4%
same,growth at 10 µM,M14,106%
same,growth at 10 µM,HT-29,106%
same,residual activity,[5],86%
same,inhibition,[6],inactive
same,growth at 10 µM,NCI-H322M,84.6%
same,growth at 10 µM,HCC 2998,104%
same,viability at 100 µM,[7],16%
same,growth at 10 µM,786-0,113%
same,growth at 10 µM,SK-MEL-5,88%
same,growth at 10 µM,T47D,76%
same,growth at 10 µM,OVCAR-4,96.8%
same,growth at 10 µM,COLO 205,108%
same,growth at 10 µM,NCI-H522,84.7%
same,growth at 10 µM,TK-10,154%
same,growth at 10 µM,PC-3,87.6%
same,growth at 10 µM,SK-MEL-2,79.6%
